Results from ChEMBL document CHEMBL4014298, “Discovery of a series of 8-(1-phenylpyrrolidin-2-yl)-6-carboxamide-2-morpholino-4H-chromen-4-one as PI3Kβ/δ inhibitors for the treatment of PTEN-deficient tumours” (Bioorg Med Chem Lett, 2017).
Values after ≈ are worked out from the molar mass of the structure shown. Active and inactive are the calls of the source. The rule behind the calls is not given here.

Key:
[1] = AUC in mouse at 30 umol/kg, po; assay type: ADME; conditions: in vivo
[2] = tested on: PC-3; assay: Antitumor activity against PTEN-deficient human PC3 cells xenografted in nude mouse assessed as tumor growth inhibition at 50 mg/kg, po bid relative to control; assay type: functional; conditions: PC-3, po, read-out: TGI
In short: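 Nude mice bearing PTEN-deficient PC3 prostate tumour xenografts; compound given orally twice daily (b.i.d.) at 100 or 50 mg/kg over chronic dosing; tumour growth inhibition versus control determined at end of study.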

[3] = Inhibition of PI3Kalpha mutant in human BT474 cells assessed as decrease in AKT phosphorylation at Thr308 after 2 hrs; assay type: cell-based; conditions: BT-474, 2 h
[4] = Fraction unbound in human plasma; assay type: ADME, cell-free
In short: (§1)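 Plasma protein binding in mouse, dog or human plasma, reported as fraction unbound (%).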

[5] = biological target: Phosphatidylinositol 3-kinase regulatory subunit alpha (Homo sapiens, UniProt P27986); assay: Inhibition of human PI3K p85alpha (1 to 724 residues) by ADP Glo HTS assay
Phosphatidylinositol 3-kinase regulatory subunit alpha, sequence (P27986 whole entry, the tested form may be a part): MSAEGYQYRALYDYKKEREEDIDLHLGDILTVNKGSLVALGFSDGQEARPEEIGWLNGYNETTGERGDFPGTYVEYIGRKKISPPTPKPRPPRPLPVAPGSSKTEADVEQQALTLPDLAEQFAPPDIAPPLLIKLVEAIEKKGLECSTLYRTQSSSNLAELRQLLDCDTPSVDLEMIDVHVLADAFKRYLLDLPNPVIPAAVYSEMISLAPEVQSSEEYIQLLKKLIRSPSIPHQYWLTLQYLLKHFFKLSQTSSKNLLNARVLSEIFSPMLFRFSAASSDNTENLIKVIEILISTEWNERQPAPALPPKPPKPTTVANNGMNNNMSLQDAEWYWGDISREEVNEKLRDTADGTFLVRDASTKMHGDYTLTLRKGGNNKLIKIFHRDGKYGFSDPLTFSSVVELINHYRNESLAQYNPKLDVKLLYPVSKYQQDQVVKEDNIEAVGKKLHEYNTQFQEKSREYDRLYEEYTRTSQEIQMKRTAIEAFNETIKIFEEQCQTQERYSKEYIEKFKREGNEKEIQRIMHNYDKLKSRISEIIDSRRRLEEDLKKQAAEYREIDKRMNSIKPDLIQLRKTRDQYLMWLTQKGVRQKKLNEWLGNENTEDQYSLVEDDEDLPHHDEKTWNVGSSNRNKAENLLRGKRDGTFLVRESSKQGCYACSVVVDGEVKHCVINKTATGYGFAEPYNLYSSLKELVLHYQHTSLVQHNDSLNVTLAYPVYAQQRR
In short: (§2)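 Lipid kinase selectivity assessed in a 15-kinase panel (Dundee University lipid kinase panel), IC50 determined.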

[6] = biological target: Cytochrome P450 1A2 (Homo sapiens, UniProt P05177); assay: Inhibition of CYP1A2 (unknown origin); assay type: ADME
Cytochrome P450 1A2, sequence (P05177 whole entry): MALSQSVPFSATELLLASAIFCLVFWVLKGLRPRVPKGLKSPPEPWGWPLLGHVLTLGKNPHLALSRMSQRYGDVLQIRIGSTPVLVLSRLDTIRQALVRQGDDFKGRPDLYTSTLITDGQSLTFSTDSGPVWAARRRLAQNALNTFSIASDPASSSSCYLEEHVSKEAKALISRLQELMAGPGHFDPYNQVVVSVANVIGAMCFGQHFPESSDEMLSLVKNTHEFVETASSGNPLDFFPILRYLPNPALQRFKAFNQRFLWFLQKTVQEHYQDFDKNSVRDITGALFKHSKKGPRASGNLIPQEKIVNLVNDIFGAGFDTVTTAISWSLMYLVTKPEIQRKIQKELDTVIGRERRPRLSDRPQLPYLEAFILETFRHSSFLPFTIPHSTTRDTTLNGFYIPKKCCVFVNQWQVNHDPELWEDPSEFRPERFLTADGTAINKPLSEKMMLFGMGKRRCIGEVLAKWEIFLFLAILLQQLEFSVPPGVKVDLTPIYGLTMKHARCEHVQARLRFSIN

[7] = Clearance in mouse blood at 5 umol/kg, iv or 30 umol/kg, po; assay type: ADME, organism-based
[8] = biological target: Phosphatidylinositol 5-phosphate 4-kinase type-2 alpha (Homo sapiens, UniProt P48426); assay: Inhibition of human PIP5K2alpha (1 to 406 residues) by ADP Glo HTS assay; in short: as §2
Phosphatidylinositol 5-phosphate 4-kinase type-2 alpha, sequence (P48426 whole entry, the tested form may be a part): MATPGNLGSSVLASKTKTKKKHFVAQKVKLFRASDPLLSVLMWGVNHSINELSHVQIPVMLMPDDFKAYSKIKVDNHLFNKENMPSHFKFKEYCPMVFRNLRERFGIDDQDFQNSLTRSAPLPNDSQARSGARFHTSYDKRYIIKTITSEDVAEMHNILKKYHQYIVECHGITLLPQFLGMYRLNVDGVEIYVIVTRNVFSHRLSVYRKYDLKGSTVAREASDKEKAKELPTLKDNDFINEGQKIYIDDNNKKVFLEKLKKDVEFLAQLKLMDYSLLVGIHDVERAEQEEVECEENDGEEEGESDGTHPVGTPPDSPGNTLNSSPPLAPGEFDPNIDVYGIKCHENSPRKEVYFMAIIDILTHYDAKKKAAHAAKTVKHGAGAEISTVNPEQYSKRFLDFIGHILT

[9] = tested on: Mus musculus; assay: In vivo inhibition of AKT phosphorylation at Ser473 in nude mouse xenografted with PTEN-deficient human PC3 cells at 30 mg/kg, po administered as single dose measured after 30 mins to 8 hrs; assay type: functional, organism-based
In short: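 Single oral dose (100 or 30 mg/kg) to nude mice carrying PTEN-deficient PC3 prostate xenografts; tumour AKT Ser473 phosphorylation measured at 30 min, 2 h and 8 h, with free plasma concentration determined at same time points.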

[10] = biological target: Phosphatidylinositol 4,5-bisphosphate 3-kinase catalytic subunit alpha isoform (Homo sapiens, UniProt P42336, E542K); assay: Inhibition of human PI3Kalpha (2 to 1068 residues)/p85 (1 to 724 residues) E542K mutant by ADP Glo HTS assay; in short: as §2
Phosphatidylinositol 4,5-bisphosphate 3-kinase catalytic subunit alpha isoform, sequence (P42336 whole entry E542K, the tested form may be a part, canonical isoform): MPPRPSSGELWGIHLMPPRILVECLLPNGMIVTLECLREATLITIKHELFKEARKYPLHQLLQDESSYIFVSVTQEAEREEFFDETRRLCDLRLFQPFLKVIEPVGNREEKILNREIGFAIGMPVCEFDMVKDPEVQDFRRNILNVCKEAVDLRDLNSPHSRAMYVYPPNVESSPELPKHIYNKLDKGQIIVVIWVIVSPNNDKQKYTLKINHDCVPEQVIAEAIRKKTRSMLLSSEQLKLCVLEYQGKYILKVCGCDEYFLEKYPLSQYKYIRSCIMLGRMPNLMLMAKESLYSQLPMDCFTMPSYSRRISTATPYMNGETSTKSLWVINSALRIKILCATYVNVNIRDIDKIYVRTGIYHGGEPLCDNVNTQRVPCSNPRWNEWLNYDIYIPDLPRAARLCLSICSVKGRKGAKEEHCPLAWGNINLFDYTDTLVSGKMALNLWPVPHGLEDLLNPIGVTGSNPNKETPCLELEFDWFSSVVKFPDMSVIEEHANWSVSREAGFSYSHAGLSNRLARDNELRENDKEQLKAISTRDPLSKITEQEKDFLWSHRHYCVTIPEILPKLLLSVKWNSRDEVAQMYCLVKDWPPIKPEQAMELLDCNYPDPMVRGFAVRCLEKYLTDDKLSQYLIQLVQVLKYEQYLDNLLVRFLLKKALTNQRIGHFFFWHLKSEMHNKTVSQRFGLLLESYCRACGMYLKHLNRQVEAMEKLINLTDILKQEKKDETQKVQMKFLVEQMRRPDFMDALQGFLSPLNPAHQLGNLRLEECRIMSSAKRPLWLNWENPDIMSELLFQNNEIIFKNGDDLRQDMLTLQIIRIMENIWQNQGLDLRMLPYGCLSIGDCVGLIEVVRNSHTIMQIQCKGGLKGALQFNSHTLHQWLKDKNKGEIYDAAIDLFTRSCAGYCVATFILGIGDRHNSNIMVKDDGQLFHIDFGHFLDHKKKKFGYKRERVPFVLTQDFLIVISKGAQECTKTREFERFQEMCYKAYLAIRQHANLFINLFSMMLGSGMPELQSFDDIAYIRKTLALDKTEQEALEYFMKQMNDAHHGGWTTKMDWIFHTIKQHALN

[11] = biological target: Cytochrome P450 2C19 (Homo sapiens, UniProt P33261); assay: Inhibition of CYP2C19 (unknown origin); assay type: ADME
Cytochrome P450 2C19, sequence (P33261 whole entry, the tested form may be a part): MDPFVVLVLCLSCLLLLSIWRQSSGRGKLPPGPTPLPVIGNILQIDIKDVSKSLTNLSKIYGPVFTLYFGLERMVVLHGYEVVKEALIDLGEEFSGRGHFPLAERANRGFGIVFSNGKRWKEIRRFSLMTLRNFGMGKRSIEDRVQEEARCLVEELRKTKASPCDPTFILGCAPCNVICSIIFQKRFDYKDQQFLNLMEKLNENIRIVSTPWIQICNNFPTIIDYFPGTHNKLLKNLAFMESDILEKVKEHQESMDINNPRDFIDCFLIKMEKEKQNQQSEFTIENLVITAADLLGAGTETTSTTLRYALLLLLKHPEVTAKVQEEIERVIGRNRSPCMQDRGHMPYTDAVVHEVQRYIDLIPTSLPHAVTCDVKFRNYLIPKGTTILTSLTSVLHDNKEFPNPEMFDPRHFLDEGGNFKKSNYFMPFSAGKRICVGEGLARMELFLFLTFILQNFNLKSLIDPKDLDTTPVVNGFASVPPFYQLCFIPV

[12] = biological target: Sphingosine kinase 2 (Homo sapiens, UniProt Q9NRA0); assay: Inhibition of human SPHK 2 (1 to 654 residues) by ADP Glo HTS assay; in short: as §2
[13] = biological target: Cytochrome P450 2D6 (Homo sapiens, UniProt P10635); assay: Inhibition of CYP2D6 (unknown origin); assay type: ADME
[14] = biological target: Choline kinase alpha (Homo sapiens, UniProt P35790); assay: Inhibition of human CHKalpha (1 to 457 residues) by ADP Glo HTS assay; in short: as §2
Choline kinase alpha, sequence (P35790 whole entry, the tested form may be a part): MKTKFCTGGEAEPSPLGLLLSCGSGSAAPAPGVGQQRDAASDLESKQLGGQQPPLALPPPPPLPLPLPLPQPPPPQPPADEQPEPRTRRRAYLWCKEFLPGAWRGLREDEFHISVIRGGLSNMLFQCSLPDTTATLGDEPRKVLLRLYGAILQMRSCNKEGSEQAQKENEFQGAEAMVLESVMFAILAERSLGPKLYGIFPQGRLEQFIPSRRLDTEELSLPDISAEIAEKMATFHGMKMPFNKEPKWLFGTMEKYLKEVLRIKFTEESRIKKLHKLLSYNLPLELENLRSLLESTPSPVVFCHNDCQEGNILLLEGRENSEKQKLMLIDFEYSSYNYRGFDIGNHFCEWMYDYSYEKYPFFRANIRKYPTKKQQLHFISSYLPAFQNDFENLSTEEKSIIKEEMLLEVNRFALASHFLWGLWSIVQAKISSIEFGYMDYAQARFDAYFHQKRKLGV

[15] = Oral bioavailability in dog blood at 10 umol/kg; assay type: ADME, organism-based, Canis lupus familiaris
[16] = biological target: T1, Phosphatidylinositol 4,5-bisphosphate 3-kinase catalytic subunit delta isoform (Homo sapiens, UniProt O00329); assay: Inhibition of PI3Kdelta in human JeKo1 B cells assessed as decrease in AKT phosphorylation at Ser473 measured after 1 hr; assay type: cell-based
T1 sequence (O00329 whole entry): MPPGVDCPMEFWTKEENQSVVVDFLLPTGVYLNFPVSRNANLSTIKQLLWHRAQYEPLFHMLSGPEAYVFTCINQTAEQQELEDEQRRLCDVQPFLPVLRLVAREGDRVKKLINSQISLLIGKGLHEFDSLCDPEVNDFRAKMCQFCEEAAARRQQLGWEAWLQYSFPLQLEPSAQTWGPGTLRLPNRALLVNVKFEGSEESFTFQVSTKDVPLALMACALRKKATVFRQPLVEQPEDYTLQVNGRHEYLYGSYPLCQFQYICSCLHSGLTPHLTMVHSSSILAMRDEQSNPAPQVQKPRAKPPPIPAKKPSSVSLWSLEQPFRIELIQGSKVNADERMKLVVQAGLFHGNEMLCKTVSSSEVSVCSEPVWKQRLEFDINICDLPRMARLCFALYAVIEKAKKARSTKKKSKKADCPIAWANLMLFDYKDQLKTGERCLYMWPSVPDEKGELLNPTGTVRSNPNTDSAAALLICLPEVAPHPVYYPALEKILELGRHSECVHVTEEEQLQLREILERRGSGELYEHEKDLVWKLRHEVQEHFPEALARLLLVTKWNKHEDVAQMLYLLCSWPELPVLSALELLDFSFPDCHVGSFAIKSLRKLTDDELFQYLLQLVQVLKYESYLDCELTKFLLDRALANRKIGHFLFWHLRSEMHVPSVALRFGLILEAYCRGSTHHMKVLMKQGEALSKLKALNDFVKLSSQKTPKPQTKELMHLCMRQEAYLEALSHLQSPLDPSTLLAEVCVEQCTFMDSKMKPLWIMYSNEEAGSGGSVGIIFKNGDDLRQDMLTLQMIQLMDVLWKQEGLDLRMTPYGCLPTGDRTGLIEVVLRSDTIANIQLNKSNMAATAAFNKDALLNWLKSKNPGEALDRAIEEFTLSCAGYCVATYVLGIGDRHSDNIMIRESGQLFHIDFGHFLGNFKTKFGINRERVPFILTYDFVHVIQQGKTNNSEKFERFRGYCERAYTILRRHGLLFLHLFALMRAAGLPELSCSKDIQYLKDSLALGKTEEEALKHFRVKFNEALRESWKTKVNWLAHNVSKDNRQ

[17] = biological target: Phosphatidylinositol 4,5-bisphosphate 3-kinase catalytic subunit gamma isoform (Homo sapiens, UniProt P48736); assay: Inhibition of recombinant human PI3Kgamma using PIP2 as substrate preincubated for 20 mins followed by substrate addition measured after 80 mins in presence of ATP by Kinase Glo luminescence assay
Phosphatidylinositol 4,5-bisphosphate 3-kinase catalytic subunit gamma isoform, sequence (P48736 whole entry, canonical isoform): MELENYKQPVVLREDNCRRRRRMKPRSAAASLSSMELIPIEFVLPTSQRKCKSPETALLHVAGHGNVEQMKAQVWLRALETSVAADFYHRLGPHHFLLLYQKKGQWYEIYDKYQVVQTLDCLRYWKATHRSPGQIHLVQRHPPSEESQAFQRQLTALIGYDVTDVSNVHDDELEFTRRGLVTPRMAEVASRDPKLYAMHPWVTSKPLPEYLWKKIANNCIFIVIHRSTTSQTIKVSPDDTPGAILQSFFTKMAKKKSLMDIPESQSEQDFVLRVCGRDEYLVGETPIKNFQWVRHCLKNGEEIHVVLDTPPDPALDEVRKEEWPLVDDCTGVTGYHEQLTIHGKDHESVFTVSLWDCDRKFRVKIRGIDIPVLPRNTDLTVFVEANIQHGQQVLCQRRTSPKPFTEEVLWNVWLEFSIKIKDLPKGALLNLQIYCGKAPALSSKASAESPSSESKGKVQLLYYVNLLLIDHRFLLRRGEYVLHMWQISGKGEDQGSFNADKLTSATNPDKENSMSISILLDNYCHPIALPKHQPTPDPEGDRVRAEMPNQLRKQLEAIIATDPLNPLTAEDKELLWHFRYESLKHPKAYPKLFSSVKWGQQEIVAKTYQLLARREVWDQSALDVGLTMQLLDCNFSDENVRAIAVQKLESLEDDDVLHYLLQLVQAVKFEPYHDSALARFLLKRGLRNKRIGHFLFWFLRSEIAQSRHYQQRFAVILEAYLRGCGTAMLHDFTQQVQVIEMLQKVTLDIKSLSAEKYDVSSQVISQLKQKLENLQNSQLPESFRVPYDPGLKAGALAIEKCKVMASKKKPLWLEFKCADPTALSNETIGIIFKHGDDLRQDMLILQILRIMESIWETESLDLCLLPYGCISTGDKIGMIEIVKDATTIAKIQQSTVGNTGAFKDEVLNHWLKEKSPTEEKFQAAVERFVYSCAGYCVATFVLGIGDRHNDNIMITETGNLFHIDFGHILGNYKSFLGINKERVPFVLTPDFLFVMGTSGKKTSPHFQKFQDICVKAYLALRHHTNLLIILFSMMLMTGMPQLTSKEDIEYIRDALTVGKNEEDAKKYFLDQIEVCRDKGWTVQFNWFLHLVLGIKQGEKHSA
In short: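 Enzyme IC50 against PI3Kγ, single determination (n=1).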

[18] = biological target: Diacylglycerol kinase beta (Homo sapiens, UniProt Q9Y6T7); assay: Inhibition of human DGKbeta (1 to 804 residues) by ADP Glo HTS assay; in short: as §2
[19] = Aqueous solubility of the compound in FASSIF; assay type: physicochemical
In short: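 Solubility from crystalline solid in Fasted Simulated Intestinal Fluid (FASSIF), µg/mL.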

[20] = Volume of distribution at steady state in mouse blood at 5 umol/kg, iv or 30 umol/kg, po; assay type: ADME, organism-based; conditions: read-out: Vdss
[21] = Volume of distribution at steady state in dog blood at 4 umol/kg, iv or 10 umol/kg, po; assay type: ADME, organism-based, Canis lupus familiaris; conditions: read-out: Vdss
[22] = Fraction unbound in dog plasma; assay type: ADME, cell-free, Canis lupus familiaris; in short: as §1
[23] = biological target: Choline/ethanolamine kinase (Homo sapiens, UniProt Q9Y259); assay: Inhibition of human CHKbeta (1 to 395 residues) by ADP Glo HTS assay; in short: as §2
[24] = biological target: Phosphatidylinositol 4-kinase beta (Homo sapiens, UniProt Q9UBF8); assay: Inhibition of human PIK4Cbeta (1 to 801 residues) by ADP Glo HTS assay; in short: as §2
[25] = Intrinsic clearance in mouse hepatocytes assessed per million cells; assay type: ADME, cell-based, Hepatocyte; conditions: read-out: CLH
In short: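 Intrinsic clearance measured in mouse or dog hepatocytes, expressed as CL_int in […].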

AUC [1]: 2.8 µM·h
IC50 [3]: 0.14 µM
fraction unbound [4]: 0.17
IC50 [5]: > 50 µM
IC50 [6]: > 30 µM
clearance [7]: 60 mL/min/kg
IC50 [8]: > 50 µM
IC50 [10]: > 50 µM
IC50 [11]: > 30 µM
IC50 [12]: > 50 µM
IC50 [13]: > 30 µM
IC50 [14]: > 50 µM
bioavailability [15]: 29%
IC50 [16]: 0.014 µM
IC50 [17]: 0.19 µM
IC50 [18]: > 50 µM
solubility [19]: 430 µg/mL (≈ 818 µM)
Vd [20]: 1 L/kg
Vd [21]: 1.2 L/kg
fraction unbound [22]: 0.28
IC50 [23]: > 50 µM
IC50 [24]: > 50 µM
hepatocyte CLint [25]: 68 µL/min/1e6 cells
Compound: O=C(c1cc([C@H]2CCCN2c2cc(F)cc(F)c2)c2oc(N3CCOCC3)cc(=O)c2c1)N1CCOCC1
inhibition in vivo at 50 mg/kg [2]: 71%
inhibition [9]: Active
